The test system of experiment [1] is Plasmodium falciparum. Briefly: Antimalarial activity against chloroquine-resistant Plasmodium falciparum W2 by pLDH assay. Format: functional, organism-based. The procedure, abridged: (§1)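 P. falciparum clones D10 (CQ-sensitive, moderately mefloquine-resistant) and W2 (CQ-resistant, mefloquine-susceptible) kept in human A+ RBCs in RPMI 1640 with 10% A+ plasma, HEPES and glutamine under 1% O2/5% CO2/94% N2. Asynchronous cultures (1-1.5% parasitemia, 1% hematocrit) exposed to serial dilutions (DMSO <1% final) for 72 h at 37 °C. Parasite LDH read at OD650. IC50 reported as mean ± SD of four experiments in triplicate.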

For experiment [2], the system named is Plasmodium falciparum. Put plainly: Antimalarial activity against chloroquine-sensitive Plasmodium falciparum D10 by pLDH assay. Format: functional, organism-based. The procedure, abridged:
as §1

SMILES strings stand for the structures. pIC50: −log10 of the molar value.

One may read the pIC50 as −log10 of the IC50, conventionally taken in molar units. A high value points to a small IC50. In the case of `CC[C@H](C[C@@]1(C)C[C@@H](CC)[C@@H](CC(=O)OC)OO1)[C@@H]1O[C@H]1CC`, the pIC50 in experiment [1] is 6.15; in experiment [2] it was 5.92.
As for `CC[C@H](C[C@@]1(C)C[C@@H](CC)[C@@H](CC(=O)OC)OO1)C(=O)O`, the values for the pIC50 in experiment [1] and in experiment [2] were 5.91 and 5.92, respectively.
As for `CC/C=C/[C@H](CC)C[C@@]1(C)C[C@@H](CC)[C@@H](CCOC)OO1`, the pIC50 was 6.39 in experiment [1] and 6.13 in experiment [2].
For the compound `CC/C=C/[C@H](CC)C[C@@]1(C)C[C@@H](CC)[C@@H](CCO)OO1`, the figures for the negative logarithm of the IC50 (pIC50) in experiment [1] and in experiment [2] were 6.32 and 6.08, respectively.
Regarding `CC/C=C/[C@H](CC)C[C@@]1(C)C[C@@H](CC)[C@@H](CC(=O)OC)OO1` [PLAKORTIN], the pIC50 in experiment [1] was 6.39; in experiment [2] it was 6.06.
In the same order, the values of `C[C@@H]1CC[C@H]2[C@@H](C)C(=O)O[C@@H]3O[C@@]4(C)CC[C@@H]1[C@]32OO4` [ARTEMISININ] are 8.05 and 7.89.
For `CC[C@H](C[C@@]1(C)C[C@@H](CC)[C@@H](CC(=O)OC)OO1)[C@H]1O[C@@H]1CC`, the pIC50 in experiment [1] was 6.30; in experiment [2] it was 5.98.
On to `CC[C@H](C[C@@]1(C)C[C@@H](CC)[C@@H](CC(=O)OC)OO1)C(=O)OC`, for which the values for the pIC50 in experiment [1] and in experiment [2] were 6.11 and 6.07, respectively.
Regarding `CC/C=C/[C@H](CC)C[C@@]1(C)C[C@@H](CC)[C@@H](CCOC(C)=O)OO1`, the pIC50 in experiment [1] is 6.34; in experiment [2] it was 6.08.

For the origin of these results see ChEMBL document CHEMBL1137345, “Endoperoxide derivatives from marine organisms: 1,2-dioxanes of the plakortin family as novel antimalarial agents” (J Med Chem, 2006).
